Assay results reported in article PMC6911266 (Nature, 2019).
Where a chain is given by its changes, count along the chain named. Read-outs that look alike come from different tables or passages of the source.

What was measured:
[1] = molecular target: T1, PfCRT 7G8+F145I (Plasmodium falciparum, UniProt W7FI62, F145I); assay: Transport; type: biochemical; conditions: for 1-min uptake, transport in proteoliposomes: 100 nM [3H]-drug, inwardly-directed pH gradient; for Vmax, transport in proteoliposomes: initial rates over 3 s, Michaelis-Menten fit; for transport activity (in words): proteoliposomes
T1 sequence (W7FI62 1-424 F145I): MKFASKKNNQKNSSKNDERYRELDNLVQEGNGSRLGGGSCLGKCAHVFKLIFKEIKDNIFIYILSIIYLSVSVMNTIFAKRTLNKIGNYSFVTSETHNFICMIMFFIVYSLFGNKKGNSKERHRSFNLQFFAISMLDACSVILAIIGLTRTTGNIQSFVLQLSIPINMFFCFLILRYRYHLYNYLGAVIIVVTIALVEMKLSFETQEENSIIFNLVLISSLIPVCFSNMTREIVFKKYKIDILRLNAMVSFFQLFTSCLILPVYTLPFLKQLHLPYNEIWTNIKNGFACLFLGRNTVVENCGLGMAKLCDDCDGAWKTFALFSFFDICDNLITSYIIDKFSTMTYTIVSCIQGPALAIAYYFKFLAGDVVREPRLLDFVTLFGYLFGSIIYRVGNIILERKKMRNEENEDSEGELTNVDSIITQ

[2] = test system: P. falciparum 7G8^7G8+C350R parasite line; assay: Parasite drug susceptibility assay; type: cell-based, Plasmodium falciparum; conditions: Plasmodium falciparum, 7G8, 72 h
Method in brief: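 Asynchronous asexual blood-stage parasites were seeded at 0.3% parasitemia and 1% hematocrit into 2-fold, 10-point test compound dilutions. Incubation was 72 h at 37°C under 5% O2/5% CO2/90% N2. Final parasitemia was read by flow cytometry. IC50 came from nonlinear regression, 4 independent assays in duplicate, with two-tailed Mann-Whitney U tests.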

[3] = molecular target: T2, PfCRT WT (3D7) (Plasmodium falciparum, UniProt Q9N623); assay: Equilibrium dialysis binding, PfCRT variant in nanodiscs; conditions: for Bmax, binding at pH 5.5 / Bmax, binding at pH 7.5: equilibrium dialysis
T2 sequence (Q9N623 1-424): T1 sequence (W7FI62 1-424 F145I) with S72C, T76K, I145F, S220A, D326N, L356I
Method in brief: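 Saturation binding of [3H]-CQ (1 Ci/mmol) or [3H]-PPQ (2.5 Ci/mmol) by equilibrium dialysis (12,000–14,000 MWCO) with 4.2 pmol PfCRT in POPG/MSP1D1 nanodiscs (BacMam, HEK293S GnTi- cells). Kd came from global non-linear regression, N=3.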

[4] = molecular target: T3, PfCRT 7G8 (Plasmodium falciparum, UniProt W7FI62); type: biochemical; conditions: for transport activity (in words): proteoliposomes
T3 sequence (W7FI62 1-424): T1 sequence (W7FI62 1-424 F145I) with I145F

[5] = test system: P. falciparum 7G8^7G8 parasite line; assay: Piperaquine survival assay; type: cell-based, Plasmodium falciparum; conditions: vs no-drug control
[6] = test system: P. falciparum Dd2^Dd2 parasite line; assay: Piperaquine survival assay; type: cell-based, Plasmodium falciparum; conditions: vs no-drug control
[7] = test system: P. falciparum ring-stage parasites; assay: Piperaquine survival assay, summary in text; type: cell-based, Plasmodium falciparum
[8] = test system: P. falciparum WT (3D7) parasite line; assay: Piperaquine survival assay; type: cell-based, Plasmodium falciparum; conditions: vs no-drug control
[9] = test system: P. falciparum 7G8^7G8+C350R parasite line; assay: Piperaquine survival assay; type: cell-based, Plasmodium falciparum; conditions: vs no-drug control
[10] = test system: P. falciparum 7G8^7G8+F145I parasite line; assay: Piperaquine survival assay; type: cell-based, Plasmodium falciparum; conditions: vs no-drug control

CCN(CC)CCCC(C)Nc1ccnc2cc(Cl)ccc12 (stereo not drawn) [CQ, chloroquine]
1-min uptake, transport in proteoliposomes [1]: 0.24 ± 0.05 nmol/mg | Vmax, transport in proteoliposomes [1]: 63.01 ± 3.57 nmol/mg/min | transport activity (in words) [1]: reduced uptake | IC50 [2]: 6.9 ± 0.3 nM | Kd [3]: 280 ± 40 nM | Bmax, binding at pH 5.5 [3]: 0.40 ± 0.02 mol CQ/mol PfCRT | Bmax, binding at pH 7.5 [3]: 0.42 ± 0.02 mol CQ/mol PfCRT | 1-min uptake, transport in proteoliposomes ([4]; 100 nM [3H]-drug, 1 min, inwardly-directed pH gradient): 3.14 ± 0.50 nmol/mg | catalytic turnover number (kcat) ([4]; from Vmax, assuming full activity of reconstituted PfCRT 7G8): ~ 0.2 s^−1 | Vmax, transport in proteoliposomes ([4]; initial rates over 3 s, Michaelis-Menten fit): 92.2 ± 4.9 nmol/mg/min | time course of uptake (in words) ([4]; pH gradient 5.5–7.5 and membrane potential (valinomycin)): maximal within one minute | transport activity (in words) [4]: robust transport activity

Clc1ccc2c(N3CCN(CCCN4CCN(c5ccnc6cc(Cl)ccc56)CC4)CC3)ccnc2c1 [PPQ, piperaquine]
1-min uptake, transport in proteoliposomes [1]: 1.41 ± 0.12 nmol/mg | Vmax, transport in proteoliposomes [1]: 109.30 ± 7.27 nmol/mg/min | transport activity (in words) [1]: substantially increased | IC50 [2]: 29.5 ± 1.6 nM | PSA 3.125 nM, percent survival ([5]; 3.125 nM PPQ 48 h): 93.8 ± 3.5% | PSA 6.25 nM, percent survival ([5]; 6.25 nM PPQ 48 h): 87.1 ± 3.5% | PSA 12.5 nM, percent survival ([5]; 12.5 nM PPQ 48 h): 76.7 ± 5.1% | PSA 25 nM, percent survival ([5]; 25 nM PPQ 48 h): 48.3 ± 5.5% | PSA 50 nM, percent survival ([5]; 50 nM PPQ 48 h): 4.9 ± 1.3% | PSA 100 nM, percent survival ([5]; 100 nM PPQ 48 h): 1.6 ± 0.3% | PSA 200 nM, percent survival ([5]; 200 nM PPQ 48 h): 1.4 ± 0.2% | PSA 400 nM, percent survival ([5]; 400 nM PPQ 48 h): 0.66 ± 0.20% | PSA 800 nM, percent survival ([5]; 800 nM PPQ 48 h): 0.56 ± 0.17% | PSA 1600 nM, percent survival ([5]; 1600 nM PPQ 48 h): 0.54 ± 0.20% | PSA 3.125 nM, percent survival ([6]; 3.125 nM PPQ 48 h): 95.9 ± 2.1% | PSA 6.25 nM, percent survival ([6]; 6.25 nM PPQ 48 h): 83.6 ± 6.1% | PSA 12.5 nM, percent survival ([6]; 12.5 nM PPQ 48 h): 67.7 ± 11.9% | PSA 25 nM, percent survival ([6]; 25 nM PPQ 48 h): 35.3 ± 12.2% | PSA 50 nM, percent survival ([6]; 50 nM PPQ 48 h): 7.6 ± 3.3% | PSA 100 nM, percent survival ([6]; 100 nM PPQ 48 h): 1.7 ± 0.2% | PSA 200 nM, percent survival ([6]; 200 nM PPQ 48 h): 1.1 ± 0.10% | PSA 400 nM, percent survival ([6]; 400 nM PPQ 48 h): 1.1 ± 0.24% | PSA 800 nM, percent survival ([6]; 800 nM PPQ 48 h): 0.89 ± 0.16% | PSA 1600 nM, percent survival ([6]; 1600 nM PPQ 48 h): 0.87 ± 0.10% | survival in PPQ survival assay ([7]; PPQ-S parasites, concentrations of 200 nM or more): ≤ 1% | survival in PPQ survival assay ([7]; standard assay concentration of 200 nM PPQ, 48 h, edited 7G8+F145I and 7G8+C350R lines (Fig. 3l)): 9–10% | PSA 3.125 nM, percent survival ([8]; 3.125 nM PPQ 48 h): 81.2 ± 19.6% | PSA 6.25 nM, percent survival ([8]; 6.25 nM PPQ 48 h): 12.1 ± 6.8% | PSA 12.5 nM, percent survival ([8]; 12.5 nM PPQ 48 h): 7.2 ± 1.5% | PSA 25 nM, percent survival ([8]; 25 nM PPQ 48 h): 11.0 ± 1.7% | PSA 50 nM, percent survival ([8]; 50 nM PPQ 48 h): 4.9 ± 1.1% | PSA 100 nM, percent survival ([8]; 100 nM PPQ 48 h): 1.3 ± 0.35% | PSA 200 nM, percent survival ([8]; 200 nM PPQ 48 h): 1.2 ± 0.54% | PSA 400 nM, percent survival ([8]; 400 nM PPQ 48 h): 0.61 ± 0.19% | PSA 800 nM, percent survival ([8]; 800 nM PPQ 48 h): 0.62 ± 0.16% | PSA 1600 nM, percent survival ([8]; 1600 nM PPQ 48 h): 0.51 ± 0.17% | Kd [3]: 260 ± 40 nM | Bmax, binding at pH 5.5 [3]: 0.38 ± 0.02 mol CQ/mol PfCRT | Bmax, binding at pH 7.5 [3]: 0.40 ± 0.02 mol CQ/mol PfCRT | transport activity (in words) [4]: Minimal | transport activity (in words) ([4]; listed as [^3H]-PPQ): no detectable | PSA 3.125 nM, percent survival ([9]; 3.125 nM PPQ 48 h): 96.6 ± 2.4% | PSA 6.25 nM, percent survival ([9]; 6.25 nM PPQ 48 h): 90.7 ± 5.1% | PSA 12.5 nM, percent survival ([9]; 12.5 nM PPQ 48 h): 79.8 ± 5.5% | PSA 25 nM, percent survival ([9]; 25 nM PPQ 48 h): 62.1 ± 9.6% | PSA 50 nM, percent survival ([9]; 50 nM PPQ 48 h): 31.8 ± 9.3% | PSA 100 nM, percent survival ([9]; 100 nM PPQ 48 h): 7.7 ± 2.5% | PSA 200 nM, percent survival ([9]; 200 nM PPQ 48 h): 9.5 ± 1.2% | PSA 400 nM, percent survival ([9]; 400 nM PPQ 48 h): 10.5 ± 1.1% | PSA 800 nM, percent survival ([9]; 800 nM PPQ 48 h): 6.6 ± 0.46% | PSA 1600 nM, percent survival ([9]; 1600 nM PPQ 48 h): 5.9 ± 0.9% | PSA 3.125 nM, percent survival ([10]; 3.125 nM PPQ 48 h): 95.7 ± 3.1% | PSA 6.25 nM, percent survival ([10]; 6.25 nM PPQ 48 h): 83.4 ± 4.5% | PSA 12.5 nM, percent survival ([10]; 12.5 nM PPQ 48 h): 62.3 ± 4.1% | PSA 25 nM, percent survival ([10]; 25 nM PPQ 48 h): 44.5 ± 2.4% | PSA 50 nM, percent survival ([10]; 50 nM PPQ 48 h): 8.5 ± 1.2% | PSA 200 nM, percent survival ([10]; 200 nM PPQ 48 h): 8.6 ± 2.4% | PSA 400 nM, percent survival ([10]; 400 nM PPQ 48 h): 12.7 ± 2.5% | PSA 800 nM, percent survival ([10]; 800 nM PPQ 48 h): 13.1 ± 3.9% | PSA 1600 nM, percent survival ([10]; 1600 nM PPQ 48 h): 14.7 ± 4.2%
